hERG rescue: hERG rescue from dofetilide block, primary screen, cell-based, CHO-hERG, FluxOR thallium flux, dofetilide IC70; Voltage-gated inwardly rectifying potassium channel KCNH2 (Homo sapiens), Q12809; dofetilide IC70 present; activation (rescue from dofetilide block), less the hit threshold, % at 10 µM; hit rate 0.51% among 310,000;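 active = activation above the mean of controls blocked by dofetilide plus 5 SD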;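 also: thallium influx through hERG after potassium depolarization seen as dye fluorescence rise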
KCNQ1 block: inhibitors of human KCNQ1 channel, primary screen, cell-based, thallium flux, high-throughput. Potassium voltage-gated channel subfamily KQT member 1 (Homo sapiens), P51787. CHO-K1 KCNQ1, FluxOR thallium flux fluorescence; hits give high values. B-score at 10 µM. hit rate 1.3% among 310,000. AID 2642, 2010;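 active = compounds whose thallium flux B-score, printed positive for inhibition, exceeds three library SD while starting fluorescence stays within three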;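 also: channel opened by potassium depolarization with thallium stimulus after 20 min compound exposure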
Target sequence (P51787 whole entry, looked up): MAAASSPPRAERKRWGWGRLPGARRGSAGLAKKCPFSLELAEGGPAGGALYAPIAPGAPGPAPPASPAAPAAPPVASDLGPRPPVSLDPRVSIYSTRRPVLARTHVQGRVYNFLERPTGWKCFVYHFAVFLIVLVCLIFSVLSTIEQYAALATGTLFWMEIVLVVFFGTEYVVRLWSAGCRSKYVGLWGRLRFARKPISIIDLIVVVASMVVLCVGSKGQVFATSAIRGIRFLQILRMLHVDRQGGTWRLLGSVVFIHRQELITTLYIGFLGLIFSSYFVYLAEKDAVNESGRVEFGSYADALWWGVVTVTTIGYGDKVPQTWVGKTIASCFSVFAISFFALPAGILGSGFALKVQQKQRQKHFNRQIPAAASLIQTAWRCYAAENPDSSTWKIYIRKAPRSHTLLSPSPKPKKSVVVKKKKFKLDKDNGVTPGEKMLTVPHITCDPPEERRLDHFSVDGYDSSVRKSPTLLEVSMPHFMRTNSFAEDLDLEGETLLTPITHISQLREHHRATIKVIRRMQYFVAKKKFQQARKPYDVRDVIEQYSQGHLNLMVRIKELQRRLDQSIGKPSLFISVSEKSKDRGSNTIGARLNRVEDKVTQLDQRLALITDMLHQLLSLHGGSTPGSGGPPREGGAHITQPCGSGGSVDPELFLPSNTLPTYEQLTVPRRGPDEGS
KCNK3 inh: human KCNK3 channel inhibitors, primary screen, CHO cells, FluxOR thallium flux, B-score | Potassium channel subfamily K member 3 (Homo sapiens), O14649 | FluxOR fluorescence; hits give low values | B-score at 10 µM | hit rate 0.84% among 340,000 | AID 602410, 2012;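 active = B-score under library mean minus 4 SD, starting fluorescence ratio at most library mean plus 5 SD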;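 also: more negative B-score means stronger inhibition of thallium flux through KCNK3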
Kir21 block: inhibitors of mouse Kir2.1 inward-rectifier potassium channel. HEK293-Kir2.1, FluxOR thallium flux fluorescence; hits give low values. Inward rectifier potassium channel 2 (Mus musculus), P35561. AID 1672, 2009. hit rate 0.85% among 310,000. B-score at 10 µM;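 active = fluorescence ratio B-score at or below minus 3 SD of library scores, with starting-brightness B-score within 2 SD, cut at about -4.2 in these data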;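 also: channel flux triggered by added potassium and thallium sulfate stimulus; B-score of peak minus minimum fluorescence over baseline after thallium stimulus; more negative B-score means stronger Kir2.1 block with less thallium influx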
KCNK9 inh-1: KCNK9 potassium channel inhibitors, primary screen, HEK293 cells, thallium flux | B-score at 10 µM | FluxOR thallium flux fluorescence; hits give low values | hit rate 1.2% among 310,000 | AID 488922, 2010 | Potassium channel subfamily K member 9 (Homo sapiens), Q9NPC2;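 active = ratio B-score over 3 SD below the library mean, with starting fluorescence within 5 SD of its mean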;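 also: negative B-score means less thallium flux so channel inhibition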
KCNQ1 pot: potentiators or activators of KCNQ1 channel, primary screen, cell-based, thallium flux, high-throughput. CHO-K1 KCNQ1, thallium flux FluxOR fluorescence; hits give high values. hit rate 0.35% among 310,000. Potassium voltage-gated channel subfamily KQT member 1 (Homo sapiens), P51787. B-score at 10 µM;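 active = fluorescence ratio B-score, a plate-corrected score, at least three library SD, with initial intensity B-score within 5 SD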
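Assay system: CHO-K1 cells stably expressing KCNQ1. Medium: assay buffer for compound exposure, DMSO matched across wells. Timing: 37 °C overnight plating, 90-min dark dye load, 20-min compound pretreatment. Signal: kinetic FluxOR fluorescence, 10 s baseline plus 110 s post-stimulus.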
hERG ctr: hERG channel inhibition, counter-screen for Kir2.1 inhibitor project, cell-based, thallium flux | inhibition, % at 10 µM | hERG-expressing cells | hit rate 20% among 320 | AID 2236, 2010 | shares compounds with Kir21 block;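 also: host cells are CHO cells stably expressing hERG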
KCNK9 inh-2: KCNK9 channel inhibition, selectivity assay for Kir2.1 inhibitor project, cell-based; shares compounds with Kir21 block; KCNK9-expressing cells, ion flux inhibition; inhibition, % at 10 µM; hit rate 5% among 320
Kir2-1 patch inh: mouse Kir2.1 channel blockers, Kir2.1 inhibitor project, cell-based, secondary, automated electrophysiology | shares compounds with Kir21 block | Kir2.1 cells, automated patch-clamp current inhibition | inhibition, % at 25 µM | hit rate 71% among 320
KCNQ1 inh valid: KCNQ1 potassium channel inhibitors, confirmation, cell-based, Tl flux, duplicate | AID 588353, 2011 | KCNQ1 cell line, FluxOR thallium flux fluorescence | hit rate 93% among 1,600 | shares compounds with KCNQ1 block | inhibition, % at 10 µM;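 active = primary screen active, with duplicate mean exceeding buffer control mean plus 3 SD of buffer wells, cut at about 28% in these data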
CHO KCNQ1 ctr: thallium flux effects in parental CHO cells, counter-screen for KCNQ1 inhibitor project, cell-based, Tl flux; hit rate 21% among 1,600; shares compounds with KCNQ1 block; parental CHO-K1, FluxOR thallium flux fluorescence ratio; hits give low values; zero means no signal rise above baseline; fluorescence ratio (Tl flux) at 10 µM;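 active = mean of duplicate thallium-flux fluorescence ratios in parental host cells more than 5 SD below the buffer control mean, cut at about 0.38 in these data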;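 also: ratio is peak minus minimum fluorescence divided by baseline fluorescence; actives read low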
KCNQ2 inh: KCNQ2 channel inhibition, selectivity assay for KCNQ1 inhibitor project, cell-based | shares compounds with KCNQ1 block | KCNQ2 cells, FluxOR thallium flux fluorescence | inhibition, % at 10 µM | hit rate 71% among 1,600;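 active = mean percent inhibition of the KCNQ2 thallium signal more than 5 SD above the buffer-only control wells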;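 also: KCNQ2 expressed in CHO cells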
KCNQ1-KCNE1 inh: KCNQ1/KCNE1 channel inhibition, selectivity assay for KCNQ1 inhibitor project, CHO-K1 cells, thallium flux, FluxOR; FluxOR thallium flux fluorescence; hit rate 77% among 1,600; shares compounds with KCNQ1 block; inhibition, % at 10 µM;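 active = mean percent inhibition of duplicate wells above the buffer-only control mean plus 3 SD of those controls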
A number is an active result; – = inactive; · = no result given. Only some compounds are listed: those with a hit (about 3.8% of all), similar ones and a draw of the others. Unless noted, no rule for the calls is given here.

SMILES | hERG rescue | KCNQ1 block | KCNK3 inh | Kir21 block | KCNK9 inh-1 | KCNQ1 pot | others
CCCCCSc1cc(OC)c(CCN)cc1OC | – | 6 | – | -6.2 | – | – | hERG ctr=–;KCNK9 inh-2=–;Kir2-1 patch inh=26%
CCOC(=O)C(=CNc1ccc(C(O)(C(=O)OCC)C(F)(F)F)cc1C)C(=O)OCC (stereo not drawn) | – | – | – | – | – | –
O=Cc1c(C(=O)O)n(Cc2ccccc2F)c2ccccc12 | – | – | – | – | – | –
C/C(=N\NC(=O)c1ccccc1O)c1c(O)n(C2CCCCC2)c(=O)[nH]c1=O | – | 6 | – | – | – | –
CN1c2ccc([N+](=O)[O-])cc2CC2(C(=O)NC(=O)N(c3ccc(Br)cc3)C2=O)C1c1ccccc1 (stereo not drawn) | – | 6 | – | – | – | –
C/C(=N\NC(=O)c1ccccc1Cl)c1c(O)n(C2CCCCC2)c(=O)[nH]c1=O | – | – | – | – | – | –
CCCCn1c(=O)c(C(=O)Nc2ccccc2S(N)(=O)=O)c(O)c2ccccc21 | – | – | – | – | – | –
COc1ccc(C(=O)C2CN(C)CC2c2ccc(Cl)cc2)cc1 (stereo not drawn) | – | – | – | -6.4 | – | – | hERG ctr=51%;KCNK9 inh-2=–;Kir2-1 patch inh=–
O=C(O)c1[nH]c(=O)[nH]c(=O)c1F | – | – | – | – | – | –
COc1cc(CCN)ccc1O | · | · | – | · | · | ·
Cn1c(O)c(/C=N/c2ccccn2)c(=O)n(C)c1=O | – | – | – | – | – | –
Cc1cc([N+](=O)[O-])c(Cl)cc1NC(=O)C(C)C | – | – | – | – | – | –
O=C(Cc1ccc(Cl)c(Cl)c1)NCC1(N2CCOCC2)CCCCC1 | – | – | – | – | – | –
C[C@]12CCC3C(CC[C@H]4C[C@@H](O)CC[C@]34C)C1CC[C@@H]2OC(=O)[C@H](N)CCCCN (stereo partly drawn) | · | · | – | · | · | ·
COC(=O)C1CN(C#N)N(c2ccc(Cl)cc2)C12c1ccccc1-c1ccccc12 (stereo not drawn) | – | – | – | – | -8.9 | –
CC1(C)CSC(=NCc2ccccc2)N1 | – | – | – | – | – | 7
Oc1ccc(CC2(N3CCCC3)CCCCC2)cc1 | 7.7 | – | – | – | – | –
CN(C)S(=O)(=O)c1cc(NC(=O)COC(=O)Cc2ccccc2)ccc1Cl | – | 6 | – | – | – | –
CCOc1ccc(Cl)cc1CNCCc1ccc(F)cc1 | – | – | – | -6.4 | – | – | hERG ctr=–;KCNK9 inh-2=–;Kir2-1 patch inh=57%
O=C1NC(=O)C2(Cc3ccccc3N3CCCC32)C(=O)N1c1ccccc1 (stereo not drawn) | – | – | – | – | – | –
COc1ccc(NC(c2ccccc2)P(=O)(Oc2ccccc2)Oc2ccccc2)cc1 (stereo not drawn) | – | – | – | – | -6.6 | –
CN(C)c1ccc(/C=C/[N+](=O)[O-])cc1 | – | 12 | – | -6.3 | – | –
CC1(C)C[C@H]2C=C(C=O)[C@]3(C=O)C[C@]3(C)[C@H]2C1 | – | – | – | -8.2 | – | 21
Fc1ccc(CCNCc2ccccc2Cl)cc1 | – | – | – | – | – | –
N#CCCn1cc(C(=O)Nc2ccccc2Cl)c(-c2ccc(F)cc2)n1 | 8.2 | – | – | – | – | –
SMILES | hERG rescue | KCNQ1 block | KCNK3 inh | Kir21 block | KCNK9 inh-1 | KCNQ1 pot | others
CN(C)S(=O)(=O)c1cc(NC(=O)C[N+]23CCN(CC2)CC3)ccc1Cl | – | – | – | – | – | –
Cc1cc(C)n(CCOC(=O)C2C(C=C(Cl)Cl)C2(C)C)n1 (stereo not drawn) | – | – | – | -9.8 | – | – | hERG ctr=–;KCNK9 inh-2=–;Kir2-1 patch inh=41%
COc1cccc(C(=O)C2CN(C)CC2c2ccc(Cl)cc2)c1 (stereo not drawn) | – | – | – | -7.1 | – | – | hERG ctr=46%;KCNK9 inh-2=–;Kir2-1 patch inh=25%
Cc1cccc(OP(N)(=O)Oc2cccc(C)c2C)c1C | – | – | – | – | – | –
CCCCn1c(O)c(C(=O)/C=C/c2ccc3c(c2)OCO3)c(=O)[nH]c1=O | – | – | – | – | – | –
CCCCCn1c(=O)c(C(=O)Nc2cnccn2)c(O)c2ccccc21 | – | 8 | -10 | – | – | – | KCNQ1 inh valid=78;CHO KCNQ1 ctr=–;KCNQ2 inh=–;KCNQ1-KCNE1 inh=68%
CC(C)CNC(=O)/C=C/C=C/CCCCCC/C=C/c1ccc2c(c1)OCO2 | · | · | -9.4 | · | · | ·
COC(=O)C1=C(c2cccc(OC)c2OC)C[C@@H]2CC[C@H]1N2C(=O)NCc1cccc2ccccc12 | – | – | – | – | – | –
CCCCCCCn1c(=O)c(C(=O)Nc2cnccn2)c(O)c2ccccc21 | – | – | – | – | – | –
CNc1cc(Cl)c2nonc2c1[N+](=O)[O-] | – | 10 | – | -6.6 | – | –
CC(=O)C1(c2ccccc2)CCN(C(=O)C2CCC(=O)N(CCc3cccc(F)c3)C2)CC1 (stereo not drawn) | – | – | – | – | – | –
